Assay results as given in ChEMBL document CHEMBL1125330, “N-substituted pyrazino[2,3-c][1,2,6]thiadiazine 2,2-dioxides. A new class of diuretics” (J Med Chem, 1992).

Key:
[1] = system: Rattus norvegicus; experiment: Mean Chlorine excretion in rats when compound administered at 10 mg/kg po and vehicle dosed at 37.13 umol/kg; type: ADME, organism-based; design: dose 10 mg/kg, route oral; conditions: in vivo
Outline: (§1)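 Male Sprague-Dawley rats (HC/CFY, 175-200 g), no food or water for 18 h before and during the test. Single gavage dose (2.5-160 mg/kg; vehicle 1% carboxymethyl cellulose/0.1% Tween 80, 0.5 mL/100 g bw), then distilled water 2.5 mL/100 g bw po. Individual metabolic cages, 6 h urine. K+ by flame photometry, Cl- colorimetric, as mequiv/6 h/kg bw; unpaired Student t-test vs control.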

[2] = system: Rattus norvegicus; experiment: Mean Chlorine excretion in rats when compound administered at 5 mg/kg po and vehicle dosed at 18.56 umol/kg; type: ADME, organism-based; design: dose 5 mg/kg, route oral; conditions: in vivo; outline: as §1
[3] = system: Rattus norvegicus; experiment: Mean Chlorine excretion in rats when compound administered at 80 mg/kg po and vehicle dosed at 297.03 umol/kg; type: ADME, organism-based; design: dose 80 mg/kg, route oral; conditions: in vivo; outline: as §1
[4] = system: Rattus norvegicus; experiment: Urinary sodium 2 hr after the compound was administered 100 mg/kg po in rat; type: ADME, organism-based, Urine; design: dose 100 mg/kg, route oral; conditions: in vivo
Outline: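 Onset and duration study in fasted, water-loaded male Sprague-Dawley rats housed two per metabolic cage, six pairs per group. Single oral dose given, then water 2.5 mL/100 g po. Urine volume and sodium (flame photometry) measured over 0-1, 1-2, 2-3, 3-4 and 4-6 h intervals. Mean values compared with vehicle by Student t-test.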

[5] = system: Rattus norvegicus; experiment: Mean potassium excretion in rats when compound administered at 160 mg/kg po and vehicle dosed at 594.07 umol/kg; type: ADME, organism-based; design: dose 160 mg/kg, route oral; conditions: in vivo; outline: as §1
[6] = system: Rattus norvegicus; experiment: Mean sodium excretion in rats when compound administered at 10 mg/kg po and vehicle dosed at 37.13 umol/kg; type: ADME, organism-based; design: dose 10 mg/kg, route oral; conditions: in vivo
Outline: (§2)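 Male Sprague-Dawley rats (HC/CFY, 175-200 g) fasted and water-deprived 18 h before and during the test. Dosed by gavage at 2.5-160 mg/kg in 1% carboxymethyl cellulose/0.1% Tween 80, 0.5 mL/100 g bw. Immediately hydrated with water (2.5 mL/100 g bw, po). Urine collected 6 h in metabolic cages; Na+ and K+ by flame photometry; mean mequiv/6 h/kg bw; nonpaired Student t-test.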

[7] = system: Rattus norvegicus; experiment: Mean sodium excretion in rats when compound administered at 40 mg/kg po and vehicle dosed at 148.52 umol/kg; type: ADME, organism-based; design: dose 40 mg/kg, route oral; conditions: in vivo; outline: as §2
[8] = system: Rattus norvegicus; experiment: Volume of urine 6 hr after the compound was administered 100 mg/kg po in rat; type: ADME, organism-based; design: dose 100 mg/kg, route oral; conditions: in vivo
Outline: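 Onset/duration protocol: male Sprague-Dawley rats (HC/CFY, 175-200 g), food and water withdrawn for 18 h before and during the test. Single gavage dose in 1% carboxymethyl cellulose/0.1% Tween 80 (0.5 mL/100 g bw), then distilled water load (2.5 mL/100 g bw po). Two rats per metabolic cage, six pairs per group. Urine collected at 0-1, 1-2, 2-3, 3-4 and 4-6 h; Na+ by flame photometry. Vehicle controls; nonpaired Student t-test.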

[9] = system: Rattus norvegicus; experiment: Mean urinary output in rats when compound administered at 10 mg/kg po and vehicle dosed at 37.13 umol/kg; type: ADME, organism-based, Urine; design: dose 10 mg/kg, route oral; conditions: in vivo
Outline: (§3)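 Water-loaded male Sprague-Dawley rats (HC/CFY, 175-200 g) fasted and without water for 18 h. Oral gavage of 2.5-160 mg/kg in 1% CMC with 0.1% Tween 80, then distilled water 2.5 mL/100 g po. Urine collected 6 h in metabolic cages, mean output in mL/6 h/kg bw. Unpaired Student t-test against vehicle; dose-response by linear regression.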

[10] = system: Rattus norvegicus; experiment: Mean urinary output in rats when compound administered at 20 mg/kg po and vehicle dosed at 74.26 umol/kg; type: ADME, organism-based, Urine; design: dose 20 mg/kg, route oral; conditions: in vivo; outline: as §3
[11] = system: Rattus norvegicus; experiment: Mean urinary output in rats when compound administered at 40 mg/kg po and vehicle dosed at 148.52 umol/kg; type: ADME, organism-based, Urine; design: dose 40 mg/kg, route oral; conditions: in vivo; outline: as §3
[12] = system: Rattus norvegicus; experiment: Mean urinary output in rats when compound administered at 5 mg/kg po and vehicle dosed at 18.56 umol/kg; type: ADME, organism-based, Urine; design: dose 5 mg/kg, route oral; conditions: in vivo; outline: as §3
[13] = species on record: Rattus norvegicus; experiment: Mean urinary output in rats (Control/Drug treatment value); value 24.2/47.6; type: ADME, organism-based, Urine; conditions: in vivo
Outline: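 Water-loaded male Sprague-Dawley rats (HC/CFY, 175-200 g), eight per group, deprived of food and water 18 h. Single oral gavage of 20-25 mg/kg (some 10 mg/kg) in 1% CMC/0.1% Tween 80, then distilled water 2.5 mL/100 g bw po. Cumulative urine over 6 h in metabolic cages; mean mL/6 h/kg bw vs vehicle group.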

[14] = Acute toxicity in mice when given po; type: organism-based; conditions: mouse, in vivo, read-out: DL50 (the source's name)
Outline: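 Male Swiss mice (SPF, HC/CFLP strain, 20–25 g), oral dosing; mortality followed over 15 days; LD50 derived by the Litchfield and Wilcoxon method.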

[15] = species on record: Rattus norvegicus; experiment: Dose required to produce increase in 50 % in urine production vs control groups; type: functional; conditions: Rattus norvegicus, Urine
Outline: (§4)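 Male Sprague-Dawley rats (HC/CFY, 175-200 g), fasted and water-deprived 18 h before and during the test. Compound dosed by gavage in 1% carboxymethyl cellulose/0.1% Tween 80, then water load 2.5 mL/100 g bw po. Urine collected 6 h in metabolic cages; Na+ by flame photometry. Effective doses vs vehicle controls derived by linear regression of dose-response data.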

[16] = species on record: Rattus norvegicus; experiment: Dose required to produce increase in 200 % in urine production vs control groups; type: functional; outline: as §4

Question: For `CCc1nc2c(nc1C)C(N)=NS(=O)(=O)N2CC`, which Cl- [1] is on record?
Answer: The Cl- was 2.67 m equiv 6hr-1 kg-1 (body weight)-1.

Question: And the Cl- [2]?
Answer: The Cl- was 1.83 m equiv 6hr-1 kg-1 (body weight)-1.

Question: What about the Cl- [3] of the same compound?
Answer: Its Cl- is 8.04 m equiv 6hr-1 kg-1 (body weight)-1.

Question: And the “Urinary Na+” value [4]?
Answer: Its value is 0.67 m equiv.

Question: And the K [5]?
Answer: Its K is 2.35 m equiv 6hr-1 kg-1 (body weight)-1.

Question: And the Na [6]?
Answer: Its Na is 1.21 m equiv 6hr-1 kg-1 (body weight)-1.

Question: And the Na [7]?
Answer: Its Na is 3.63 m equiv 6hr-1 kg-1 (body weight)-1.

Question: What about the Urine volume [8] of the same compound?
Answer: Its Urine volume is 1.99 mL.

Question: What about the V [9] of the same compound?
Answer: The V was 32.6 ml 6hr-1 (kg of body weight)-1.

Question: What about the V [10] of the same compound?
Answer: Its V is 42.25 ml 6hr-1 (kg of body weight)-1.

Question: What about the V [11] of the same compound?
Answer: Its V is 59.12 ml 6hr-1 (kg of body weight)-1.

Question: And the V [12]?
Answer: The V was 25.06 ml 6hr-1 (kg of body weight)-1.

Question: And the V [13]?
Answer: The V was 2.

Question: And the LD50 [14]?
Answer: The LD50 was 1840 mg/kg.

Question: What about the ED50 [15] of the same compound?
Answer: Its ED50 is 9.17 mg/kg.

Question: What about the ED200 [16] of the same compound?
Answer: The ED200 was 87.61 mg/kg.
